High-throughput results as filed in PubChem BioAssay.
Only some compounds are listed: those with a hit (about 2.1% of all), similar ones and a draw of the others.
STK33 inh: human STK33 kinase inhibition; Q9BYT3; purified STK33, MBP phosphorylation, ADP-Glo luminescence; inhibition, % at 10 µM; hit rate 0.073% among 320,000;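 active = inhibition at or above 25%, using the most active replicate where run in duplicate; inactive = inhibition below 25%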
GSK3B inh: blocks human GSK3beta kinase activity. hit rate 0.038% among 300,000. GST-GSK3beta kinase, ADP-Glo luminescence, 60 min; hits give low values. AID 2097. activity score (negative = inhibition), % at 10 µM. P49841;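 active = more than half of replicate wells score below -50%, meaning over 50% inhibition versus plate controls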
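Test system: GST-tagged human GSK3beta kinase, cell-free; evaluation: activity score scaled between in-plate DMSO and GW8510 controls; measured by: ADP-Glo luminescence; incubation: 60 min reaction, RT; benchmarks: DMSO and 20 µM GW8510; reagent: peptide substrate plus 25 µM ATP (final); medium: Tris/MgCl2 kinase buffer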
MEKK3 PB1 HTS: MEKK3-MEK5 PB1 interaction, increase or decrease. bead-based flow cytometry, Alexa488-MEK5 binding to MEKK3; actives lie on both sides; 0 = blocked by unlabeled MEK5, 100 = vehicle. hit rate 1.4% among 290,000. binding response (% of control), % at 10 µM. AID 1529;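 active = binding response more than 3 SD above or below the average of its plate-row segment, actives on both sides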;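 note: Alexa488 bead fluorescence after subtracting the streptavidin-only scavenger bead signal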
MEKK2 WT-MEK5: raises or lowers MEK5 binding to wildtype human MEKK2 PB1 domain; Q9Y2U5; AID 1531; bead flow cytometry, Alexa488-MEK5 binding to MEKK2 WT; actives lie on both sides; binding response (% of control), % at 10 µM; hit rate 1.1% among 290,000; in the data active = binding response below about 67% or above about 130%
MEKK2mut PB1 HTS: signal of MEK5 binding to mutant human MEKK2 PB1 domain; bead flow cytometry, Alexa488-MEK5 binding to MEKK2 mutant; percent response, % at 10 µM; hit rate 0.35% among 290,000; AID 1530; in the data active = percent response above about 24%, passing the limit was not always enough
GSK3 alpha inh: blocks human GSK-3 alpha kinase. inhibition, % at 10 µM. hit rate 0.1% among 320,000. AID 2650. ADP-Glo luminescence, 60 min. P49840;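 active = more than half of replicates show inhibition above 20%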;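 note: GST-tagged GSK-3 alpha with peptide substrate and 25 µM ATP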
Target sequence (P49840 whole entry, looked up): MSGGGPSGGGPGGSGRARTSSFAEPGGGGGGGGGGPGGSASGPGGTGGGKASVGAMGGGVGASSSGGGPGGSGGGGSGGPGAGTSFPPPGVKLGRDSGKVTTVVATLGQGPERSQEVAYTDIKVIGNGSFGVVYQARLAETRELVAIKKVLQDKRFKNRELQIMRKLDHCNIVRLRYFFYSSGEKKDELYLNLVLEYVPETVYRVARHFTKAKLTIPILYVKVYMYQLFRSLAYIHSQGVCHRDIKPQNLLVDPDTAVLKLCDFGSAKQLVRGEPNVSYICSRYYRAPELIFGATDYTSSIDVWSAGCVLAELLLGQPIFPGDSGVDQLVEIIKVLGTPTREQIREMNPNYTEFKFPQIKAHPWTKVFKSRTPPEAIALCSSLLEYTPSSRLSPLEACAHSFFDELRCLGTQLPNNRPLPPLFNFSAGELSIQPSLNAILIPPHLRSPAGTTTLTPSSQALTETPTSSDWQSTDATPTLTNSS
MEKK2wt confirm: raises or lowers MEK5 binding to wildtype human MEKK2, retest | shares compounds with MEKK3 PB1 HTS | bead flow cytometry, Alexa488-MEK5 binding to MEKK2 WT; actives lie on both sides | binding response (% of control), % at 10 µM | hit rate 2.4% among 5,900 | AID 1892; in the data active = binding response below about 16% or above about 210%; inactive = in between
MEKK2mut-MEK5: signal of MEK5 binding to mutant human MEKK2, retest | hit rate 2% among 5,900 | shares compounds with MEKK3 PB1 HTS | bead flow cytometry, Alexa488-MEK5 binding to MEKK2 mutant | AID 1893 | percent response, % at 10 µM; in the data active = percent response mostly above about 71%, no sharp cut-off; inactive = mostly below about 38%;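 note: higher means compound restores mutant binding toward wildtype level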
MEKK3 confirm: MEKK3-MEK5 PB1 inhibition, single concentration confirmation | shares compounds with MEKK3 PB1 HTS | bead flow cytometry, Alexa488-MEK5 binding to MEKK3; hits give low values | hit rate 1.8% among 5,900 | binding response (% of control), % at 10 µM | AID 1894;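 active = binding response below 72% of control, or above a set upper limit, though filed actives all read lower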;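 note: lower values mean stronger disruption of MEK5 binding to MEKK3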
Each line names hits and unclear results; the compound was inactive in the other large screens (follow-up assays come after a bar, where shown); [ ] = remark or other dose.

O=C(NCC(c1ccco1)N1CCCC1)c1cc2ccccc2s1 (stereo not given)	none (no result: GSK3B inh, MEKK3 PB1 HTS, MEKK2 WT-MEK5, MEKK2mut PB1 HTS)
CCOC(=O)CC1C(=O)NCCN1C(=O)Nc1ccc(Cl)cc1 (stereo not given)	none
CCCc1ccc(-c2csc(NC(=O)C3=COCCO3)n2)cc1	none (no result: GSK3B inh, MEKK3 PB1 HTS, MEKK2 WT-MEK5, MEKK2mut PB1 HTS)
CCC(=O)Nc1sc2c(c1C(N)=O)CCN(C(C)=O)C2	none
CC(C)[C@H](NC(=O)Nc1ccc(Oc2ccccc2)cc1)C(=O)O	none
C=CCNc1nc(N)c([N+](=O)[O-])c(Nc2ccccc2OC)n1	none
CC(NC(=S)NCc1ccc(F)cc1)C12CC3CC(CC(C3)C1)C2 (stereo not given)	none
O=C(/C(=C/c1ccc(Cl)cc1)c1nc2ccccc2[nH]1)c1cccs1	none
CCOC(=O)c1c(C)n(-c2ccc(C)cc2)c2ccc(O)c(CN(C)C)c12	MEKK2 WT-MEK5 138 | MEKK2wt confirm inactive | MEKK2mut-MEK5 inactive | MEKK3 confirm inactive
Cc1ccc(Nc2nc(NCc3ccco3)c3ccccc3n2)cc1	MEKK2 WT-MEK5 191, MEKK2mut PB1 HTS 77 | MEKK2wt confirm inactive | MEKK2mut-MEK5 inactive | MEKK3 confirm inactive
CCN1CCN(C(=O)C(=O)c2cn(CC(=O)N3CCCC3)c3ccccc23)CC1	none
Brc1ccc(-c2nnc3ccc(N4CCN(c5ccccc5)CC4)nn23)cc1	MEKK3 PB1 HTS 0.0[inhibitor], MEKK2 WT-MEK5 -1.0[inhibitor] | MEKK2wt confirm inactive | MEKK2mut-MEK5 inactive | MEKK3 confirm inactive
CN1CCN(C(=O)C2=C[C@@H](C(C)(C)C)C[C@@H](OCc3ccc(CO)cc3)O2)CC1	none
COc1cccc(-c2ccc(NC(=O)C3CCCN(Cc4cnn(C(C)C)c4)C3)cc2)c1 (stereo not given)	MEKK2 WT-MEK5 147 | MEKK2wt confirm inactive | MEKK2mut-MEK5 inactive | MEKK3 confirm inactive
CCc1cc(=O)oc2cc(C)cc(OCC(=O)C(C)(C)C)c12	MEKK3 PB1 HTS 72[inhibitor] | MEKK2wt confirm inactive | MEKK2mut-MEK5 inactive | MEKK3 confirm inactive
O=S(=O)(Nc1ccc(-c2nnc(SCc3ccc(Cl)cc3)o2)cc1)c1ccccc1	MEKK3 PB1 HTS 131 | MEKK2wt confirm inactive | MEKK2mut-MEK5 inactive | MEKK3 confirm inactive
CCCCn1c(=O)c(-c2ccccc2)c(O)c2ccccc21	MEKK3 PB1 HTS 131 | MEKK2wt confirm inactive | MEKK2mut-MEK5 inactive | MEKK3 confirm inactive
Cc1ccc(S(=O)(=O)Nc2ccc(-c3nc4ccc(C)cc4s3)cc2)cc1	MEKK3 PB1 HTS 151 | MEKK2wt confirm inactive | MEKK2mut-MEK5 inactive | MEKK3 confirm inactive
CCCCCc1cc(=O)oc2c(C(CCN3CCCC(C)C3)c3ccc(OC)cc3)c(OC)cc(OC)c12 (stereo not given)	MEKK2 WT-MEK5 153, MEKK2mut PB1 HTS 58 | MEKK2wt confirm inactive | MEKK2mut-MEK5 107 | MEKK3 confirm inactive
CCOCCN(C(=O)c1ccccc1Cl)c1cccc(C)c1C	none
Cc1c(C(=O)OC(C)C)sc(N)c1C(=O)OC(C)C	MEKK3 PB1 HTS 131 | MEKK2wt confirm inactive | MEKK2mut-MEK5 inactive | MEKK3 confirm inactive
Cc1ccc(NC(=O)c2snc3ccc(Cl)cc23)cc1C	MEKK3 PB1 HTS 131.0 | MEKK2wt confirm inactive | MEKK2mut-MEK5 inactive | MEKK3 confirm inactive
CS(=O)(=O)N1N=C(c2ccc(Cl)cc2)CC1c1cccs1 (stereo not given)	none
O=C(c1ccc(F)cc1)N1CCN2C(=O)c3ccccc3C12c1ccc(Cl)cc1 (stereo not given)	none
CC(=O)Oc1ccc(C(=O)[C@H]2[C@H]3C(=O)N(c4cccc5ccccc45)C(=O)[C@H]3[C@@H]3C=CC=NN32)cc1	MEKK3 PB1 HTS 179 | MEKK2wt confirm inactive | MEKK2mut-MEK5 inactive | MEKK3 confirm inactive
Cc1c(C(=O)N2CCN(C)CC2)oc2ccc(S(=O)(=O)N3CCOCC3)cc12	MEKK3 PB1 HTS 2.0[inhibitor], MEKK2 WT-MEK5 2.0[inhibitor] (no result: GSK3B inh) | MEKK2wt confirm inactive | MEKK2mut-MEK5 inactive | MEKK3 confirm inactive
S=C(NCC1CCCO1)Nc1ccc(Cl)cc1 (stereo not given)	MEKK3 PB1 HTS 141.0 | MEKK2wt confirm inactive | MEKK2mut-MEK5 inactive | MEKK3 confirm inactive
O=C(Nc1ccccc1)c1sc(N2CCOCC2)nc1-c1ccccc1	none
CCCSc1nc(C)cc(=O)[nH]1	none
CCN1CCN(c2ccc(NC(=O)CCc3c(C)nc4c(-c5ccccc5)c(C)nn4c3C)cc2)CC1	MEKK2 WT-MEK5 138.0 | MEKK2wt confirm inactive | MEKK2mut-MEK5 inactive | MEKK3 confirm inactive
CCc1nc(NCc2ccc3c(c2)OCO3)c2oc3ccccc3c2n1	none (no result: GSK3 alpha inh)
CCCCN1CNC(=S)N(Cc2ccccc2)C1	MEKK3 PB1 HTS 130 | MEKK2wt confirm inactive | MEKK2mut-MEK5 inactive | MEKK3 confirm inactive
Cc1ccc(C(c2c(C)nn(-c3ccccc3)c2N)c2c(C)nn(-c3ccccc3)c2N)cc1	none
O=C1CC(=C(c2ccccc2)c2ccccc2)C(=O)N1CCCCN1CCN(c2cccc(Cl)c2)CC1	MEKK2 WT-MEK5 142 | MEKK2wt confirm inactive | MEKK2mut-MEK5 inactive | MEKK3 confirm inactive
COc1ccc(C(CC(=O)N2CCCC(C)C2)c2c(OC)cc(OC)c3c(-c4ccccc4)cc(=O)oc23)cc1 (stereo not given)	none
COc1ccc(OC(=O)Cc2cccc3ccccc23)cc1	none
Cc1cnc(CN(C)Cc2c(C(=O)N3CCc4ccccc4C3)nc3ccc(Cl)cn23)[nH]1	none
O=C(Cc1ccc(Cl)cc1)NCC(=O)N1CCCCCC1	none
CCOC(=O)Cc1c[nH]c(=S)[nH]c1=O	none
O=C(O)C1=C[C@H](c2csc3ccccc23)C[C@H](OCc2ccc(CO)cc2)O1	MEKK3 PB1 HTS 66.0[inhibitor] | MEKK2wt confirm inactive | MEKK2mut-MEK5 inactive | MEKK3 confirm inactive
CCCCCc1cc(=O)oc2c(C(CCN3CCCCC3)c3ccc(OC)cc3)c(OC)cc(OC)c12 (stereo not given)	MEKK2 WT-MEK5 164, MEKK2mut PB1 HTS 67 | MEKK2wt confirm 208 | MEKK2mut-MEK5 inactive | MEKK3 confirm inactive
Cc1cccc(-c2noc(CN(C(=O)C(c3ccccc3)c3ccccc3)C(C)C)n2)c1	none
CNC[C@H](CC1CCCCC1)NC[C@H](Cc1ccccc1)NCCC12CC3CC(CC(C3)C1)C2	MEKK2 WT-MEK5 278.0, MEKK2mut PB1 HTS 70.0 | MEKK2wt confirm 265.0 | MEKK2mut-MEK5 126.0 | MEKK3 confirm inactive
O=C(NCc1cccc(CNC(=O)C(=O)NCC2CCCO2)c1)C(=O)NCC1CCCO1 (stereo not given)	none
